Molecules are shown by their SMILES. Converted amounts (≈) assume the structure as drawn. Some results are limits rather than exact numbers.

Data set [1] concerns the target T1, Adenosine receptor A2b (Mus musculus, UniProt Q60614).
T1 sequence (Q60614 whole entry): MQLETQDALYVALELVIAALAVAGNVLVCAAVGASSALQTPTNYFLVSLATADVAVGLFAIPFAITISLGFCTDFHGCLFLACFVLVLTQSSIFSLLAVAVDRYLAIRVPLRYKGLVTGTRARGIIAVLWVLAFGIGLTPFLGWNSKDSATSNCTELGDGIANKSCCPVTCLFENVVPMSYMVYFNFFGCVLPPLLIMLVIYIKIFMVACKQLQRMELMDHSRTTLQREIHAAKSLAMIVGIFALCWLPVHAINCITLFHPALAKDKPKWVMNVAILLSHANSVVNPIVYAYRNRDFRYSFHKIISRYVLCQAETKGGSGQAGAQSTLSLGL
As to the kind of experiment: Displacement of [3H]PSB-603 from recombinant mouse A2B adenosine receptor expressed in CHO cell membranes measured after 75 mins by liquid scintillation counting method.

Data set [2] concerns the target T2, Adenosine receptor A3 (Mus musculus, UniProt Q61618).
T2 sequence (Q61618 whole entry): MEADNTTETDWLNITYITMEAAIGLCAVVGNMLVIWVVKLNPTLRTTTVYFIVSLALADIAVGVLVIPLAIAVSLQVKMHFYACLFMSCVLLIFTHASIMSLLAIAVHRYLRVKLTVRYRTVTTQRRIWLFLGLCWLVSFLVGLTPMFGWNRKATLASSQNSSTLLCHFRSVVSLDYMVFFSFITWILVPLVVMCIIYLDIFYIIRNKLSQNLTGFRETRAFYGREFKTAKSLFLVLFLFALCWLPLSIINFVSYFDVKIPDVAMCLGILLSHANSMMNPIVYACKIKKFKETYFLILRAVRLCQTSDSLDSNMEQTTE
As to the kind of experiment: Displacement of [3H]NECA from recombinant mouse A3 adenosine receptor expressed in CHO cell membranes measured after 180 mins by liquid scintillation counting method.

The target in data set [3] is T3, Adenosine receptor A1 (Mus musculus, UniProt Q60612).
T3 sequence (Q60612 whole entry): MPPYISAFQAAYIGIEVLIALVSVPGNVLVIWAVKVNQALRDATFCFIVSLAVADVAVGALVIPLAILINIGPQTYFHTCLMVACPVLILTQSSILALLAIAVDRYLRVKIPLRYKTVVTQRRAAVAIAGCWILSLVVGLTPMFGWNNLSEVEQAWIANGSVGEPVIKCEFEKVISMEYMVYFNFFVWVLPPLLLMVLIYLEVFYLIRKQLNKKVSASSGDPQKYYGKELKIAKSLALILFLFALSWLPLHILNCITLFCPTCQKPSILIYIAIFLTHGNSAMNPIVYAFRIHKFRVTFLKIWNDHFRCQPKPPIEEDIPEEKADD
The data set can be described thus: Displacement of [3H]CCPA from recombinant mouse A1 adenosine receptor expressed in CHO cell membranes measured after 60 mins by liquid scintillation counting method.

The target in data set [4] is T4, Adenosine receptor A3 (Rattus norvegicus, UniProt P28647).
T4 sequence (P28647 whole entry): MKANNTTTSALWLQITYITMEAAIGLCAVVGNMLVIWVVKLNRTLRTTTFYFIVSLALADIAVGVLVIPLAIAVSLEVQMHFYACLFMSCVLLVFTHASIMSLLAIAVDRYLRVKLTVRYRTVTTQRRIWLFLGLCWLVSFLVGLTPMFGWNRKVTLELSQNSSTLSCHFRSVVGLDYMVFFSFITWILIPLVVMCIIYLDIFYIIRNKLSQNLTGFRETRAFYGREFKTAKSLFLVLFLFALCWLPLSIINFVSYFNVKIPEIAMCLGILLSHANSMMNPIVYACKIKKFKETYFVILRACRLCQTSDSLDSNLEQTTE
As to the kind of experiment: Binding affinity to rat A3 adenosine receptor.

Data set [5] deals with Adenosine receptor A2a (Mus musculus, UniProt Q60613). The data set can be described thus: Displacement of [3H]MSX-2 from recombinant mouse A2A adenosine receptor expressed in CHO cell membranes measured after 60 mins by liquid scintillation counting method.
A short description of data set [6]: Semi-thermodynamic solubility of the compound at 200 uM after 24 hrs by LC/MS-based shake-flask method. To be noted: read-out: Therm_solubility. The class given is physicochemical.
Data set [7] has as its target T5, Adenosine receptor A1 (Homo sapiens, UniProt P30542).
T5 sequence (P30542 whole entry): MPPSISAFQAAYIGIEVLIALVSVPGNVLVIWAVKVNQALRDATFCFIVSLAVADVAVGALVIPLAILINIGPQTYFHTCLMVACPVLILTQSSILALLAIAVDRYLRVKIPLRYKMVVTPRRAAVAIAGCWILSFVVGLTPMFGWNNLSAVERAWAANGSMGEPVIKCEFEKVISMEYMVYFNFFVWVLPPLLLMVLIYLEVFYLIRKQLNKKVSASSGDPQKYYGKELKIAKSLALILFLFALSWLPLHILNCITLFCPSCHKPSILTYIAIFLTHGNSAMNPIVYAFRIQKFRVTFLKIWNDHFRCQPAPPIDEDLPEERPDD
As to the kind of experiment: Displacement of [3H]CCPA from recombinant human A1 adenosine receptor expressed in CHO cell membranes measured after 90 mins in presence of adenosine deaminase by liquid scintillation counting method. The method, boiled down:
(§1)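 Competition binding on membranes of cells recombinantly expressing the human receptor (CHO or HEK cells), with tritiated radioligand per subtype: [3H]PSB-603 for A2B, [3H]MSX-2 for A2A, [3H]CCPA for A1, [3H]PSB-11 for A3. Ki ± SEM from n = 3, some from extrapolated curves. Weak binders are reported as % inhibition of radioligand binding at 1 μM.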

The target in data set [8] is T6, Adenosine receptor A3 (Homo sapiens) (UniProt P0DMS8).
T6 sequence (whole entry): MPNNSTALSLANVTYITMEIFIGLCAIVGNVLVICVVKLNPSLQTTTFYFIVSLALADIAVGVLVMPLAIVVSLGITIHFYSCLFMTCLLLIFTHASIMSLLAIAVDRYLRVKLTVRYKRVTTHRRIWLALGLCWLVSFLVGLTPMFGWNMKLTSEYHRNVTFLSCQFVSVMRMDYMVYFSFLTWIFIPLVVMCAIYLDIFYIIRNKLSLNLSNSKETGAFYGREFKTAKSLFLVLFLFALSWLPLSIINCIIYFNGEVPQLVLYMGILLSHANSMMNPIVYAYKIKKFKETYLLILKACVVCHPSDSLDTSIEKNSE
As to the kind of experiment: Displacement of [3H]PSB-11 from recombinant human A3 adenosine receptor expressed in CHO cell membranes at 1 uM measured after 45 mins in presence of adenosine deaminase by liquid scintillation counting method relative to control. The method, boiled down:
(§2)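 Single-point competition binding at human AR subtype membranes, each against its own tritiated radioligand. The test compound is given at 1 μM, and the result is reported as percent inhibition of radioligand binding. The radioligand-specific footnotes give n = 3.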

Data set [9] is filed under the species Homo sapiens. As to the kind of experiment: Selectivity index, ratio of Ki for displacement of [3H]CCPA from recombinant human A1 adenosine receptor expressed in CHO cell membranes to Ki for displacement of [3H]PSB-603 from recombinant human A2B adenosine receptor expressed in CHO cell membranes.
Data set [10] deals with T7, Adenosine receptor A2a (Homo sapiens, UniProt P29274). As to the kind of experiment: Displacement of [3H]MSX-2 from recombinant human A2A adenosine receptor expressed in CHO cell membranes measured after 30 mins in presence of adenosine deaminase by liquid scintillation counting method. The method, boiled down:
as §1

The species entered for data set [11] is Homo sapiens. As to the kind of experiment: Selectivity index, ratio of Ki for displacement of [3H]MSX-2 from recombinant human A2A adenosine receptor expressed in CHO cell membranes to Ki for displacement of [3H]PSB-603 from recombinant human A2B adenosine receptor expressed in CHO cell membranes.
The target in data set [12] is T7, Adenosine receptor A2a. As to the kind of experiment: Displacement of [3H]MSX-2 from recombinant human A2A adenosine receptor expressed in CHO cell membranes at 1 uM measured after 30 mins in presence of adenosine deaminase by liquid scintillation counting method relative to control. Put shortly: as §2
Data set [13] addresses T8, Adenosine receptor A1 (Homo sapiens) (UniProt P30542).
T8 sequence (whole entry): T5 sequence (P30542 whole entry)
As to the kind of experiment: Displacement of [3H]CCPA from recombinant human A1 adenosine receptor expressed in CHO cell membranes at 1 uM measured after 90 mins in presence of adenosine deaminase by liquid scintillation counting method relative to control. The method, boiled down:
as §2

Data set [14] has as its target T9, Adenosine receptor A3 (Homo sapiens, UniProt P0DMS8).
T9 sequence (P0DMS8 whole entry): T6 sequence (whole entry)
The data set can be described thus: Displacement of [3H]PSB-11 from recombinant human A3 adenosine receptor expressed in CHO cell membranes measured after 45 mins in presence of adenosine deaminase by liquid scintillation counting method. The method, boiled down: as §1

Data set [15] is filed under the species Homo sapiens. As to the kind of experiment: Selectivity index, ratio of Ki for displacement of [3H]PSB-11 from recombinant human A3 adenosine receptor expressed in CHO cell membranes to Ki for displacement of [3H]PSB-603 from recombinant human A2B adenosine receptor expressed in CHO cell membranes.
The target in data set [16] is T10, Adenosine receptor A2b (Homo sapiens, UniProt P29275).
T10 sequence (P29275 whole entry): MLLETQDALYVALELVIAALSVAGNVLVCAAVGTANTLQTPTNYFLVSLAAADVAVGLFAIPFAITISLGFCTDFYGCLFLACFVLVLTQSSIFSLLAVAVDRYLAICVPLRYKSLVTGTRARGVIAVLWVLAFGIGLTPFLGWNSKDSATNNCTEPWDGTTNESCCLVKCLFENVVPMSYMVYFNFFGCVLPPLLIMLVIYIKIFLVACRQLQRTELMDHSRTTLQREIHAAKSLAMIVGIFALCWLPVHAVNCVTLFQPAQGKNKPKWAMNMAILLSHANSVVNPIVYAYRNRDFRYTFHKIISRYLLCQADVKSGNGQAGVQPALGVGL
The data set can be described thus: Displacement of [3H]PSB-603 from recombinant human A2B adenosine receptor expressed in CHO cell membranes measured after 75 mins in presence of adenosine deaminase by liquid scintillation counting method. The method, boiled down:
as §1

T7 sequence (P29274 whole entry): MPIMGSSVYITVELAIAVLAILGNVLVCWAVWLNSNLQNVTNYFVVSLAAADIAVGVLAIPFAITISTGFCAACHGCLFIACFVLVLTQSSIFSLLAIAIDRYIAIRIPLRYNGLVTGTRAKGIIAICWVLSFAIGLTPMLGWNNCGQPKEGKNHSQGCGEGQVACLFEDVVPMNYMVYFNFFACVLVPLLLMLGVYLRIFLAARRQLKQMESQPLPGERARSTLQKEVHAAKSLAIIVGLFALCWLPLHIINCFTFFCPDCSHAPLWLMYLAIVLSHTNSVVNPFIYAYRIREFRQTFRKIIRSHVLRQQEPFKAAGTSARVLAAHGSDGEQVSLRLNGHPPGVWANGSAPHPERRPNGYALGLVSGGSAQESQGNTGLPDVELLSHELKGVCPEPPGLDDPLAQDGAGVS
Adenosine receptor A2a (Mus musculus, UniProt Q60613), sequence (Q60613 whole entry): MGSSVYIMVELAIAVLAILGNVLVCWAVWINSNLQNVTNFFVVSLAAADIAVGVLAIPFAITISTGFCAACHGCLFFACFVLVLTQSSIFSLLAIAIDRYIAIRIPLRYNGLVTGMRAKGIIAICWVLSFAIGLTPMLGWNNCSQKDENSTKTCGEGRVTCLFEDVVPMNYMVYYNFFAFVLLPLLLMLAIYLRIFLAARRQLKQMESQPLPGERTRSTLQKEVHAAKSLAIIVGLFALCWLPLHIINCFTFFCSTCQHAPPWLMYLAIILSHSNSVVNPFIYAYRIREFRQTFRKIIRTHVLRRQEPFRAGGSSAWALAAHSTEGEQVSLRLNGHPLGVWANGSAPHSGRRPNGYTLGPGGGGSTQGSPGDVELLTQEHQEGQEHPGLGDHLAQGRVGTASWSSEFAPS

For the compound `CCCn1c(=O)c2[nH]c(-c3ccc(OCC(=O)Nc4ccc(C#N)cc4)cc3)nc2n(CCC)c1=O`, the Ki in data set [1] was 3.12 nM; in data set [2], more than 10000 nM; in data set [3], 1.45 nM; in data set [4], more than 10000 nM; in data set [5], more than 10000 nM.
Consider `CCCn1c(=O)[nH]c2nc(-c3ccc(S(=O)(=O)N4CCN(Cc5ccc(Cl)cc5)CC4)cc3)[nH]c2c1=O`, for which the solubility thermodynamic at 24 h, 200 µM in data set [6] is 3.2 µM (≈ 1.74 µg/mL).
With `CCCn1c(=O)[nH]c2nc(-c3ccc(S(=O)(=O)N4CCN(c5ccccc5F)CC4)cc3)[nH]c2c1=O`, the Ki in data set [7] is more than 1000 nM; in [10], more than 1000 nM; in data set [14] it was more than 1000 nM; in data set [16], 3.22 nM. In addition, the inhibition in data set [8] came to 9%; in data set [12] it was 27%; in data set [13], 13%. Further, the Ratio Ki in data set [9], in data set [11] and in data set [15] was more than 310 throughout.
